Test results as given in ChEMBL document CHEMBL2384929, “Synthesis and biological evaluation of fluoro analogues of antimitotic phenstatin” (Bioorg Med Chem, 2013).

Key:
[1] = Inhibition of sheep brain tubulin assembly by DAPI staining-based fluorescence assay; design: species or system Ovis aries
Outline: (§1)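 Tubulin from sheep brain, purified by two assembly–disassembly cycles, at about 2–3 mg/mL in 0.1 M MES, 0.5 mM MgCl2, 1 mM EGTA, 1 mM GTP, pH 6.6. Assembly followed by DAPI fluorescence at 37 °C. Single-point inhibition tested at 100 µM. IC50 is the concentration halving the assembly rate relative to no compound, mean of two experiments, with reference inhibitors run the same day.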

Ovis aries = species: Ovis aries; assay: Inhibition of sheep brain tubulin assembly at 100 uM by DAPI staining-based fluorescence assay; outline: as §1
HL-60(TB) = assay: Cytotoxicity against human HL-60(TB) cells assessed as growth inhibition after 48 hrs by SRB assay; format: functional; settings: HL-60, 48 h
Outline: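 NCI 60-human-cancer-cell-line screen; only compounds meeting predetermined threshold inhibition criteria in the single-dose test went on to the 5-dose screen. Cells exposed for 48 h and growth read by sulforhodamine B assay. GI50 is the molar concentration giving 50% growth inhibition of tumour cells.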

Malme-3M = assay: Cytotoxicity against human MALME-3M cells assessed as growth inhibition after 48 hrs by SRB assay; format: functional
Outline: (§2)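 Run in the NCI 60 human tumour cell line panel. Cells exposed for 48 h, growth read by sulforhodamine B. Compounds were first screened at a single 10 µM dose, and those meeting preset threshold inhibition criteria went on to the 5-dose screen. GI50 is the molar concentration giving 50% growth inhibition.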

OVCAR-3 = assay: Cytotoxicity against human OVCAR3 cells assessed as growth inhibition after 48 hrs by SRB assay; format: functional; settings: OVCAR-3, 48 h; outline: as §2
SNB-75 = assay: Cytotoxicity against human SNB75 cells assessed as growth inhibition after 48 hrs by SRB assay; format: functional; settings: SNB-75, 48 h; outline: as §2
NCI-H23 = assay: Cytotoxicity against human NCI-H23 cells assessed as growth inhibition after 48 hrs by SRB assay; format: functional; settings: NCI-H23, 48 h; outline: as §2
Hs-578T = assay: Cytotoxicity against human Hs578T cells assessed as growth inhibition after 48 hrs by SRB assay; format: functional; outline: as §2
NCI/ADR-RES [2] = assay: Cytotoxicity against human NCI/ADR-RES cells assessed as growth inhibition after 48 hrs by SRB assay; format: functional; outline: as §2
DU-145 = assay: Cytotoxicity against human DU145 cells assessed as growth inhibition after 48 hrs by SRB assay; format: functional; settings: DU-145, 48 h; outline: as §2
MDA-MB-231 = assay: Cytotoxicity against human MDA-MB-231 cells assessed as growth inhibition after 48 hrs by SRB assay; format: functional; settings: MDA-MB-231, 48 h; outline: as §2
ACHN = assay: Cytotoxicity against human ACHN cells assessed as growth inhibition after 48 hrs by SRB assay; format: functional; outline: as §2
BT-549 = assay: Cytotoxicity against human BT549 cells assessed as growth inhibition after 48 hrs by SRB assay; format: functional; settings: BT-549, 48 h; outline: as §2
NCI-H522 [3] = assay: Cytotoxicity against human NCI-H522 cells assessed as growth inhibition after 48 hrs by SRB assay; format: functional; settings: NCI-H522, 48 h; outline: as §2
SF-268 = assay: Cytotoxicity against human SF268 cells assessed as growth inhibition after 48 hrs by SRB assay; format: functional; settings: SF-268, 48 h; outline: as §2
MDA-MB-435 [4] = assay: Cytotoxicity against human MDA-MB-435 cells assessed as growth inhibition after 48 hrs by SRB assay; format: functional; settings: MDA-MB-435, 48 h; outline: as §2
PC-3 = assay: Cytotoxicity against human PC3 cells assessed as growth inhibition after 48 hrs by SRB assay; format: functional; settings: PC-3, 48 h; outline: as §2
SNB-19 = assay: Cytotoxicity against human SNB19 cells assessed as growth inhibition after 48 hrs by SRB assay; format: functional; settings: SNB-19, 48 h; outline: as §2
RXF 393 = assay: Cytotoxicity against human RXF393 cells assessed as growth inhibition after 48 hrs by SRB assay; format: functional; settings: RXF 393, 48 h; outline: as §2
SN12C = assay: Cytotoxicity against human SN12C cells assessed as growth inhibition after 48 hrs by SRB assay; format: functional; outline: as §2
HCT-15 = assay: Cytotoxicity against human HCT15 cells assessed as growth inhibition after 48 hrs by SRB assay; format: functional; settings: HCT-15, 48 h; outline: as §2
KM12 [5] = assay: Cytotoxicity against human KM12 cells assessed as growth inhibition after 48 hrs by SRB assay; format: functional; settings: KM12, 48 h; outline: as §2
NCI-H460 = assay: Cytotoxicity against human NCI-H460 cells assessed as growth inhibition after 48 hrs by SRB assay; format: functional; settings: NCI-H460, 48 h; outline: as §2
SR [6] = assay: Cytotoxicity against human SR cells assessed as growth inhibition after 48 hrs by SRB assay; format: functional; outline: as §2
SW-620 = assay: Cytotoxicity against human SW620 cells assessed as growth inhibition after 48 hrs by SRB assay; format: functional; settings: SW-620, 48 h; outline: as §2
M14 = assay: Cytotoxicity against human M14 cells assessed as growth inhibition after 48 hrs by SRB assay; format: functional; settings: M14, 48 h; outline: as §2
K562 [7] = assay: Cytotoxicity against human K562 cells assessed as growth inhibition after 48 hrs by SRB assay; format: functional; settings: K562, 48 h; outline: as §2
CCRF-CEM = assay: Cytotoxicity against human CCRF-CEM cells assessed as growth inhibition after 48 hrs by SRB assay; format: functional; outline: as §2
SK-OV-3 = assay: Cytotoxicity against human SKOV3 cells assessed as growth inhibition after 48 hrs by SRB assay; format: functional; settings: SK-OV-3, 48 h; outline: as §2
SF-539 = assay: Cytotoxicity against human SF539 cells assessed as growth inhibition after 48 hrs by SRB assay; format: functional; settings: SF-539, 48 h; outline: as §2
SR [8] = assay: Cytotoxicity against human SR cells assessed as growth inhibition at 10 uM after 48 hrs by SRB assay; format: functional; settings: read-out: GI
Outline: (§3)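 Single-dose NCI 60-cell screen at 10 µM with 48 h exposure and sulforhodamine B read-out. Values are percentage growth per cell line. A summary ratio counts cell lines with 0–50% growth over all cell lines tested.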

MDA-MB-435 [9] = assay: Cytotoxicity against human MDA-MB-435 cells assessed as growth inhibition at 10 uM after 48 hrs by SRB assay; format: functional; settings: MDA-MB-435, 48 h, read-out: GI; outline: as §3
KM12 [10] = assay: Cytotoxicity against human KM12 cells assessed as growth inhibition at 10 uM after 48 hrs by SRB assay; format: functional; settings: KM12, 48 h, read-out: GI; outline: as §3
K562 [11] = assay: Cytotoxicity against human K562 cells assessed as growth inhibition at 10 uM after 48 hrs by SRB assay; format: functional; settings: K562, 48 h, read-out: GI; outline: as §3
NCI/ADR-RES [12] = assay: Cytotoxicity against human NCI/ADR-RES cells assessed as growth inhibition at 10 uM after 48 hrs by SRB assay; format: functional; settings: read-out: GI; outline: as §3
NCI-H522 [13] = assay: Cytotoxicity against human NCI-H522 cells assessed as growth inhibition at 10 uM after 48 hrs by SRB assay; format: functional; settings: NCI-H522, 48 h, read-out: GI; outline: as §3

SMILES | IC50 [1] | inhibition (Ovis aries) | GI50 (HL-60(TB)) | GI50 (Malme-3M) | GI50 (OVCAR-3) | GI50 (SNB-75) | GI50 (NCI-H23) | GI50 (Hs-578T) | GI50 (NCI/ADR-RES [2]) | GI50 (DU-145) | GI50 (MDA-MB-231) | GI50 (ACHN) | GI50 (BT-549) | GI50 (NCI-H522 [3]) | GI50 (SF-268) | GI50 (MDA-MB-435 [4]) | GI50 (PC-3) | GI50 (SNB-19) | GI50 (RXF 393) | GI50 (SN12C) | further results
COc1ccc(C(=O)c2cc(F)c(F)c(OC)c2F)c(O)c1O | 29200 nM | 93% | – | – | – | – | – | – | – | – | – | – | – | – | – | – | – | – | – | – | –
C=C(c1ccc(OC)c(O)c1)c1cc(F)c(F)c(OC)c1F | 42200 nM | 77% | 23 nM | 44 nM | 217 nM | 55 nM | 385 nM | 52 nM | 38 nM | 139 nM | 94 nM | 67 nM | 61 nM | 25 nM | 75 nM | 19 nM | 140 nM | 67 nM | 176 nM | 209 nM | GI50 (HCT-15): 45 nM; GI50 (KM12 [5]): 47 nM; GI50 (NCI-H460): 343 nM; GI50 (SR [6]): 15 nM; GI50 (SW-620): 45 nM; GI50 (M14): 38 nM; GI50 (K562 [7]): 37 nM; GI50 (CCRF-CEM): 37 nM; GI50 (SK-OV-3): 94 nM; GI50 (SF-539): 31 nM
COc1cc(C(=O)c2cc(OC)c(OC)c(OC)c2)c(OC)cc1F | 24000 nM | 77% | 203 nM | 433 nM | 45 nM | 109 nM | 421 nM | 194 nM | 68 nM | 257 nM | 388 nM | 693 nM | 365 nM | 102 nM | 748 nM | 25 nM | 207 nM | 419 nM | 144 nM | 602 nM | GI50 (HCT-15): 55 nM; GI50 (KM12 [5]): 50 nM; GI50 (NCI-H460): 115 nM; GI50 (SR [6]): 43 nM; GI50 (SW-620): 63 nM; GI50 (M14): 72 nM; GI50 (K562 [7]): 46 nM; GI50 (CCRF-CEM): 192 nM; GI50 (SK-OV-3): 213 nM; GI50 (SF-539): 164 nM
COc1cc(C(=O)c2cc(OC)c(O)c(OC)c2)c(OC)cc1F | – | 48% | – | – | – | – | – | – | – | – | – | – | – | – | – | – | – | – | – | – | inhibition of growth at 10 µM (SR [8]): 22%; inhibition of growth at 10 µM (MDA-MB-435 [9]): 21%
COc1ccc(C(=O)c2ccc(OC)c(NC(C)=O)c2OC)cc1F | – | 3% | – | – | – | – | – | – | – | – | – | – | – | – | – | – | – | – | – | – | –
COc1ccc(C(O)c2cc(F)c(F)c(OC)c2F)cc1O (stereo unspecified) | – | 49% | – | – | – | – | – | – | – | – | – | – | – | – | – | – | – | – | – | – | inhibition of growth at 10 µM (SR [8]): 33%; inhibition of growth at 10 µM (KM12 [10]): 26%; inhibition of growth at 10 µM (K562 [11]): 41%; inhibition of growth at 10 µM (NCI/ADR-RES [12]): 35%; inhibition of growth at 10 µM (NCI-H522 [13]): 53%
COc1ccc(C(=O)c2cc(F)c(F)c(OC)c2F)c(OC)c1N | 29200 nM | 89% | 3690 nM | 11500 nM | 2090 nM | 1700 nM | 30700 nM | 3780 nM | 1670 nM | 3910 nM | 8550 nM | 7900 nM | 34100 nM | 752 nM | 6540 nM | 407 nM | 10200 nM | 5470 nM | 4510 nM | 5810 nM | GI50 (HCT-15): 2980 nM; GI50 (KM12 [5]): 890 nM; GI50 (NCI-H460): 3000 nM; GI50 (SR [6]): 961 nM; GI50 (SW-620): 2840 nM; GI50 (K562 [7]): 1830 nM; GI50 (CCRF-CEM): 3350 nM; GI50 (SK-OV-3): 8370 nM; GI50 (SF-539): 3590 nM
